{"data": "Measurements pooled from the literature", "target": "Serine/threonine-protein kinase VRK1 (VRK1, Homo sapiens, UniProt Q99986)", "Residues used in one study (Q99986 1-396)": "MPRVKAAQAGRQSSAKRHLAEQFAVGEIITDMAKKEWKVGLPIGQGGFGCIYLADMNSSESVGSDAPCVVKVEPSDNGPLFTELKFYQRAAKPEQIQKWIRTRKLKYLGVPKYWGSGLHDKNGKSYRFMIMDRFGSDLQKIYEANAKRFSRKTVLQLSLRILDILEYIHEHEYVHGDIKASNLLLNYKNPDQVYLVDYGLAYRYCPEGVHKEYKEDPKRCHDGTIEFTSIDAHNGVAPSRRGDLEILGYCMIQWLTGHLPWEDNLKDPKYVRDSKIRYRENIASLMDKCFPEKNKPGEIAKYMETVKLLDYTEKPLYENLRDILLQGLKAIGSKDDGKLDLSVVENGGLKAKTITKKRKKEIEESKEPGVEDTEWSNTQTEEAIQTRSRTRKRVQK", "note": "Protocols differ between the studies behind these lines."}
{"Structure (SMILES)": "CN1CCC2(CC1)NC(=O)c1c(c3ccc(Cl)c(Cl)c3n1C)C2C#N (racemic)", "observed": "thermal stability", "technique": "DSF", "tested at": "10 µM", "endpoint": "ΔTm", "value": "0 °C"}
{"Structure (SMILES)": "O=C(Nc1cnn(-c2csc(C(=O)NC3COC3)c2)c1)Nc1ccccc1Cl", "observed": "enzyme activity", "mode": "inhibitor", "tested at": "5 µM", "endpoint": "remaining activity", "value": "109%"}
{"Structure (SMILES)": "N#CC1c2c([nH]c3c(Cl)c(Cl)ccc23)C(=O)NC12CCCCC2 (racemic)", "observed": "thermal stability", "technique": "DSF", "tested at": "10 µM", "endpoint": "ΔTm", "value": "0.1 °C"}
{"Structure (SMILES)": "COc1cc(Cl)c(C(=O)N[C@@H](CN[C@H]2CC[C@@H](N)CC2)Cc2ccc(C#N)cc2)cc1-c1ccc(CN[C@H](C)c2ccc(C)cc2)o1", "observed": "enzyme activity", "mode": "inhibitor", "tested at": "1 µM", "endpoint": "remaining activity", "value": "93%"}
{"Structure (SMILES)": "CC(C)(O)[C@H]1CC[C@H](Nc2ccc3ncc(-c4cccc(C(F)(F)F)c4)n3n2)CC1", "observed": "enzyme activity", "mode": "inhibitor", "tested at": "1 µM", "endpoint": "remaining activity", "value": "74.9%"}
{"Structure (SMILES)": "O=C1Nc2ccc(Cl)cc2C1=Cc1cc(Cl)c(O)c(Cl)c1", "observed": "cell-free assay", "tested at": "0.5 µM", "endpoint": "remaining signal", "value": "80.6%"}
{"Structure (SMILES)": "CN1CC(Oc2cnc(C#N)cc2-c2ccn3nc(NC(=O)C4CC4)cc3c2)C1", "observed": "enzyme activity", "mode": "inhibitor", "tested at": "1 µM", "endpoint": "inhibition", "value": "-1%"}
{"Structure (SMILES)": "CC(C)(C)c1nc(-c2cccc(NS(=O)(=O)c3c(F)cccc3F)c2F)c(-c2ccnc(N)n2)s1", "observed": "enzyme activity", "mode": "inhibitor", "technique": "radiometric", "tested at": "1 µM", "endpoint": "remaining activity", "value": "77%"}
{"Structure (SMILES)": "Cn1c2c(Cl)c(Cl)ccc2c2cn[nH]c(=O)c21", "observed": "thermal stability", "technique": "DSF", "tested at": "10 µM", "endpoint": "ΔTm", "value": "0 °C"}
{"Structure (SMILES)": "CC(C)(C)c1nc2c(s1)c1nc(N)ncc1c1ccc(NS(=O)(=O)c3c(F)cccc3F)c(F)c12", "observed": "enzyme activity", "mode": "inhibitor", "technique": "radiometric", "tested at": "1 µM", "endpoint": "remaining activity", "value": "82%"}
{"Structure (SMILES)": "O=C(Nc1cnn(-c2csc(C(=O)NC3COC3)c2)c1)Nc1c(F)cccc1Cl", "observed": "enzyme activity", "mode": "inhibitor", "tested at": "5 µM", "endpoint": "remaining activity", "value": "91.9%"}
